Data set [1] is described as follows: Dissociation constant (pKa). The class given is physicochemical.
A short description of data set [2]: Evaluated for the inhibition constant determined from the Dixon and slope vs. inhibitor concentration plots. Format: functional, Escherichia coli. Put shortly: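 Ki values came from the E. coli MRE-600 70S ribosome puromycin reaction, using poly(U), N-Ac-[14C]Phe-tRNA and puromycin in Tris-HCl pH 7.4 with NH4Cl and MgCl2, at 37 °C for 30 min. Inhibitor concentration was varied. Ethyl acetate-extracted product was counted by scintillation. Ki was derived from Dixon plots built by linear regression and from slope versus inhibitor concentration plots.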

Data set [3] deals with Escherichia coli. The experiment in a line: Evaluated for percent inhibition against N-acetyl-L-[14C] phenylalanylpuromycin formation at 8e-4M. The class given is functional. Put shortly: (§1)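 Cell-free puromycin reaction with E. coli MRE-600 70S ribosomes (NH4Cl-washed, 4.0 A260 units) in 0.1 mL containing 0.05 M Tris-HCl pH 7.4, 0.1 M NH4Cl, 0.01 M MgCl2, 10 μg poly(U), 0.20 A260 unit N-Ac-[14C]Phe-tRNA, puromycin and inhibitor. Incubated at 37 °C for 30 min. Product extracted into ethyl acetate and counted by scintillation. Single-point inhibition was read at 8×10^-4 M.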

For data set [4], the system named is Escherichia coli. Briefly: Generation rate constant […] obtained from the inhibition of growth of Escherichia coli cells. Format: organism-based.
Data set [5] concerns Escherichia coli. The experiment in a line: Evaluated for the concentration required for a 50% inhibition of N-acetyl-L-[14C] phenylalanylpuromycin formation. Format: functional. The method, boiled down: as §1

With `[N-]=[N+]=NCC(=O)NC(CO)C(O)c1ccc([N+](=O)[O-])cc1` (configuration not stated), in data set [1], the pKa (commonly the pH at which an ionisable group is half protonated) was 3.03. For the same compound, in data set [2], affinity was put at a Ki of 22 µM. Further, the inhibition (usually how much of the control response was suppressed) in data set [3] came to 60%.
As for `O=C(NC(CO)C(O)c1ccc([N+](=O)[O-])cc1)c1ccco1` (configuration not stated), in data set [1], the pKa was determined as 3.12. The compound also displayed an inhibition in data set [3] of 10%.
Take `O=C(CF)NC(CO)C(O)c1ccc([N+](=O)[O-])cc1` (configuration not stated): in data set [1], the pKa came to 2.66. The inhibition in data set [3] was 27%. In data set [4], this compound returned a Log k of 1.16.
`N#CCC(=O)NC(CO)C(O)c1ccc([N+](=O)[O-])cc1` (configuration not stated) had an ID50 in data set [5] of 350 µM. The same compound displayed a pKa in data set [1] of 2.43. Further, the Ki (commonly the equilibrium dissociation constant of an inhibitor or competing ligand from its target) in data set [2] turned out to be 1.7 µM. The compound also had a Log k in data set [4] of 0.14.
`O=C(NC(CO)C(O)c1ccc([N+](=O)[O-])cc1)C(Cl)(Cl)Cl` (configuration not stated): the ID50 in data set [5] amounted to 250 µM. The same compound displayed a pKa in data set [1] of 0.65. The compound further gave a Ki in data set [2] of 3 µM. The same compound came in with a Log k in data set [4] of 0.75.
Turning to `O=C(NC(CO)C(O)c1ccc([N+](=O)[O-])cc1)C1CCC1` (configuration not stated), the pKa in data set [1] was determined as 4.79. For the same compound, the inhibition in data set [3] amounted to 10%.
In the same order, the values of `CCC(=O)NC(CO)C(O)c1ccc([N+](=O)[O-])cc1` (configuration not stated) are 4.88 and 39%.
Taken in the same sequence, the figures for `O=C(NC(CO)C(O)c1ccc([N+](=O)[O-])cc1)C1CC1` (configuration not stated) were 4.83 and 20%.
In data set [5], `O=C(N[C@H](CO)[C@H](O)c1ccc([N+](=O)[O-])cc1)C(Cl)Cl` [CHLORAMPHENICOL] showed an ID50 of 30 µM. The pKa in data set [1] worked out at 1.29. The compound also came in with a Ki in data set [2] of 1.6 µM.
Taken in the same sequence, the figures for `CS(=O)(=O)NC(CO)C(O)c1ccc([N+](=O)[O-])cc1` (configuration not stated) were 200 µM, -0.6 and 1.1 µM.
The compound `O=[N+]([O-])c1ccc(C(O)C(CO)NP(=O)(O)CCl)cc1` (configuration not stated) gave a pKa in data set [1] of 1.4. In data set [3], the inhibition worked out at 10%.
Taken in the same sequence, the figures for `O=CNC(CO)C(O)c1ccc([N+](=O)[O-])cc1` (configuration not stated) were 3.77 and 10%.
On to `CCCC(=O)NC(CO)C(O)c1ccc([N+](=O)[O-])cc1` (configuration not stated), for which, in data set [1], the pKa amounted to 4.82. The compound further had an inhibition in data set [3] of 34%. In data set [4], this compound gave a Log k of 0.71.
`O=C(CCl)NC(CO)C(O)c1ccc([N+](=O)[O-])cc1` (configuration not stated): the ID50 in data set [5] was 500 µM. In addition, in data set [1], the pKa came out at 2.86. In data set [2], this compound gave a Ki of 27 µM. For the same compound, the Log k in data set [4] amounted to 1.71.
Regarding `O=C(CO)NC(CO)C(O)c1ccc([N+](=O)[O-])cc1` (configuration not stated), in data set [1], the pKa worked out at 3.83. In data set [3], this compound returned an inhibition of 10%.
In data set [1], `CC(=O)NC(CO)C(O)c1ccc([N+](=O)[O-])cc1` (configuration not stated) returned a pKa of 4.76. In data set [3], the inhibition worked out at 34%. Moreover, the Log k in data set [4] was determined as 0.48.
In data set [5], `O=C(NC(CO)C(O)c1ccc([N+](=O)[O-])cc1)C(Br)Br` (configuration not stated) showed an ID50 of 70 µM. The compound also yielded a Ki in data set [2] of 1 µM. In data set [4], this compound came in with a Log k of 1.84.

(Values after ChEMBL document CHEMBL1121569, “Analogues of chloramphenicol: circular dichroism spectra, inhibition of ribosomal peptidyltransferase, and possible mechanism of action” (J Med Chem, 1980).)
